{"data": "Measurements from different studies", "method": "competition with immobilised ligand", "RPS6KA3 C-terminal kinase domain": "Ribosomal protein S6 kinase alpha-3, C-terminal kinase domain (RPS6KA3, Homo sapiens, UniProt P51812)", "RPS6KA3 N-terminal kinase domain": "Ribosomal protein S6 kinase alpha-3, N-terminal kinase domain (RPS6KA3, Homo sapiens, UniProt P51812)", "note": "Lines come from different studies, so protocols differ."}
{"Structure (SMILES)": "Cc1c(NC(=O)c2cc(C(N)=O)nc3cc(F)ccc23)c(C(F)(F)F)nn1Cc1ccc(C(C)(C)C)cc1", "target": "RPS6KA3 C-terminal kinase domain", "test": "cell-free assay", "setting": "1 µM", "remaining binding": "100%"}
{"Structure (SMILES)": "c1cnn2ncc(-c3ccnc(N4CCC45COC5)n3)c2c1", "target": "RPS6KA3 N-terminal kinase domain", "test": "binding", "setting": "1 µM", "remaining binding": "61%"}
{"Structure (SMILES)": "O=C1NC(c2ccccn2)Sc2ccccc21 (stereo not shown)", "target": "RPS6KA3 N-terminal kinase domain", "test": "cell-free assay", "setting": "1 µM", "remaining binding": "72%"}
{"Structure (SMILES)": "O=C(c1ccc(Nc2ncc(Cl)c(-c3ccc(Cl)s3)n2)cc1)N1CCC(N2CCCC2)CC1", "target": "RPS6KA3 C-terminal kinase domain", "test": "binding", "setting": "1 µM", "remaining binding": "100%"}
{"Structure (SMILES)": "CCCOc1ccc([C@H]2[C@H](C(=O)O)[C@@H](c3ccc4c(c3)OCO4)CN2CC(=O)Nc2c(CC)cccc2CC)cc1", "target": "RPS6KA3 N-terminal kinase domain", "test": "cell-free assay", "setting": "1 µM", "remaining binding": "72%"}
{"Structure (SMILES)": "C[C@H]1CCN(c2nccc(-c3cnn4ncccc34)n2)C1", "target": "RPS6KA3 C-terminal kinase domain", "test": "binding", "setting": "1 µM", "remaining binding": "93%"}
{"Structure (SMILES)": "c1cncc(-c2cccc(Nc3nccc(NC4CCCCC4)n3)c2)c1", "target": "RPS6KA3 C-terminal kinase domain", "test": "binding", "setting": "10 µM", "remaining binding": "79%"}
{"Structure (SMILES)": "C[C@@]1(Cc2ccc(C#N)cc2)C(=O)N(c2cc(Cl)cc(Cl)c2)c2ncc(C(=O)NC3(c4nc(C5CCC5)no4)CC3)n21", "target": "RPS6KA3 C-terminal kinase domain", "test": "cell-free assay", "setting": "1 µM", "remaining binding": "100%"}
{"Structure (SMILES)": "Nc1ncc2c(n1)-c1c([nH]c3ccc(C#CC4CC4)cc13)CCCC2", "target": "RPS6KA3 C-terminal kinase domain", "test": "binding", "setting": "1 µM", "remaining binding": "100%"}
{"Structure (SMILES)": "O=C(NCCCN1CCOCC1)c1ccc(Nc2nccc(-c3cc4ccccc4s3)n2)cc1", "target": "RPS6KA3 N-terminal kinase domain", "test": "binding", "setting": "1 µM", "remaining binding": "76%"}
{"Structure (SMILES)": "C[C@@H](c1ccc(-n2cnc3c(N)ncnc32)cc1)N1CCc2nn(C)c(Cc3ccccc3)c2C1=O", "target": "RPS6KA3 C-terminal kinase domain", "test": "binding", "setting": "0.1 µM", "remaining binding": "94%"}
{"Structure (SMILES)": "C=CC(=O)N1CCC(C(=O)NCC(=O)N2CCN(c3nc(-c4cnc(N)nc4C(F)F)nc(N4CCOCC4)n3)CC2)CC1", "target": "RPS6KA3 C-terminal kinase domain", "test": "binding", "setting": "1 µM", "remaining binding": "63%"}
{"Structure (SMILES)": "COc1cnc(Nc2cccc(S(N)(=O)=O)c2)nc1N1CCN(c2ccccc2)C(=O)C1", "target": "RPS6KA3 N-terminal kinase domain", "test": "binding", "setting": "1 µM", "remaining binding": "64%"}
{"Structure (SMILES)": "O=C(c1ccc(Nc2nccc(-c3cc4ccccc4s3)n2)cc1)N1CCC(N2CCCC2)CC1", "target": "RPS6KA3 N-terminal kinase domain", "test": "binding", "setting": "1 µM", "remaining binding": "78%"}
{"Structure (SMILES)": "CNC(=O)[C@@H]1CC[C@@H](n2c(-c3ccc4cnccc4c3)nc3ccc(C(=O)NCc4cccc(C(N)=O)c4)cc32)C1", "target": "RPS6KA3 N-terminal kinase domain", "test": "binding", "setting": "1 µM", "remaining binding": "87%"}
{"Structure (SMILES)": "FC(F)(F)Oc1cccc(-c2cnc3ccc(-c4ccncc4)nn23)c1", "target": "RPS6KA3 N-terminal kinase domain", "test": "binding", "setting": "5 µM", "remaining binding": "57%"}
{"Structure (SMILES)": "Cc1noc([C@H]2C[C@@H](c3ccc(C(F)(F)F)cc3)CN(C(=O)N3CCS(=O)(=O)C3)C2)n1", "target": "RPS6KA3 N-terminal kinase domain", "test": "cell-free assay", "setting": "1 µM", "remaining binding": "100%"}
{"Structure (SMILES)": "CCN1CCN(Cc2ccc(C(=O)Nc3ccc(C)c(Oc4ccc5c(c4)CC(=O)N5)c3)cc2C(F)(F)F)CC1", "target": "RPS6KA3 C-terminal kinase domain", "test": "binding", "setting": "1 µM", "remaining binding": "100%"}
{"Structure (SMILES)": "O=C(NCC1CCOCC1)c1n[nH]cc1NC(=O)c1c(F)cccc1F", "target": "RPS6KA3 C-terminal kinase domain", "test": "binding", "setting": "1 µM", "remaining binding": "98%"}
{"Structure (SMILES)": "Cc1cnn2ncc(-c3ccnc(N(C)C)n3)c2c1", "target": "RPS6KA3 N-terminal kinase domain", "test": "binding", "setting": "1 µM", "remaining binding": "95%"}
{"Structure (SMILES)": "O=C(c1ccc(Nc2ncc(Cl)c(-c3cc4ccccc4s3)n2)cc1)N1CCC(N2CCCC2)CC1", "target": "RPS6KA3 N-terminal kinase domain", "test": "binding", "setting": "1 µM", "remaining binding": "42%"}
{"Structure (SMILES)": "O=C(Nc1ccc(Oc2ccc(F)cc2)cc1)N1CCc2ncccc2[C@H]1c1ccc(F)cc1", "target": "RPS6KA3 C-terminal kinase domain", "test": "cell-free assay", "setting": "1 µM", "remaining binding": "97%"}
{"Structure (SMILES)": "CN(C)c1nccc(-c2cnn3ncccc23)n1", "target": "RPS6KA3 C-terminal kinase domain", "test": "binding", "setting": "1 µM", "remaining binding": "99%"}
{"Structure (SMILES)": "CC(C)(C)c1ccc(-c2nc(CBr)nn2-c2cccc(O)c2)cc1", "target": "RPS6KA3 N-terminal kinase domain", "test": "cell-free assay", "setting": "10 µM", "remaining binding": "74%"}
{"Structure (SMILES)": "NS(=O)(=O)c1cc(NC(=O)C2(c3ccccc3Cl)CC2)ccc1Oc1cccc(Cl)c1", "target": "RPS6KA3 N-terminal kinase domain", "test": "cell-free assay", "setting": "1 µM", "remaining binding": "92%"}
{"Structure (SMILES)": "O=C(Nc1c[nH]nc1C(=O)NC1CCNCC1)c1cc(F)cc(F)c1", "target": "RPS6KA3 N-terminal kinase domain", "test": "binding", "setting": "1 µM", "remaining binding": "74%"}
{"Structure (SMILES)": "CN(C)c1nccc(-c2cnc3ncccn23)n1", "target": "RPS6KA3 C-terminal kinase domain", "test": "binding", "setting": "1 µM", "remaining binding": "78%"}
{"Structure (SMILES)": "COc1cnc(Nc2cccc(S(N)(=O)=O)c2)nc1N1CCN(c2ccccc2)CC1", "target": "RPS6KA3 C-terminal kinase domain", "test": "binding", "setting": "1 µM", "remaining binding": "81%"}
{"Structure (SMILES)": "Cc1cnc(Nc2ccc(C(=O)N3CCC(N4CCCC4)CC3)cc2)nc1-c1cc2ccccc2s1", "target": "RPS6KA3 C-terminal kinase domain", "test": "binding", "setting": "1 µM", "remaining binding": "80%"}
{"Structure (SMILES)": "COc1ccnn2ncc(-c3ccnc(N(C)C)n3)c12", "target": "RPS6KA3 N-terminal kinase domain", "test": "binding", "setting": "1 µM", "remaining binding": "85%"}
{"Structure (SMILES)": "O=C(NCCCN1CCOCC1)c1ccc(Nc2ncc(Cl)c(-c3ccc(Cl)s3)n2)cc1", "target": "RPS6KA3 N-terminal kinase domain", "test": "binding", "setting": "1 µM", "remaining binding": "61%"}
{"Structure (SMILES)": "CCc1ccccc1C(=O)Nc1n[nH]c2c(C)c(F)c(C3C(C#N)=C(C)N(C)C(C)=C3C#N)cc12", "target": "RPS6KA3 N-terminal kinase domain", "test": "cell-free assay", "setting": "1 µM", "remaining binding": "0.3%"}
{"Structure (SMILES)": "N[C@@H]1CCN(c2nccc(-c3cnn4ncccc34)n2)C1", "target": "RPS6KA3 C-terminal kinase domain", "test": "binding", "setting": "1 µM", "remaining binding": "41%"}
{"Structure (SMILES)": "COc1ncc2cc3ccccc3nc2c1C#N", "target": "RPS6KA3 C-terminal kinase domain", "test": "cell-free assay", "setting": "5 µM", "remaining binding": "96%"}
